Experimental findings from ChEMBL document CHEMBL2021915, “Synthesis, characterization and biological activity of hydroxyl-bisphosphonic analogs of bile acids” (Eur J Med Chem, 2012) are described below.

Data set [1] can be described thus: Solubility of the compound in L929 cell culture medium. The class given is physicochemical.
Data set [2] relates to PBMC. Nature of the data set: Inhibition of osteoclastogenesis in human osteoclasts obtained from PBMC assessed as formation of TRAPC positive multinucleated cells at 10^-5 to 10^-9 M after 7 days. The class given is functional, cell-based. Put shortly: (§1)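 Human PBMC from buffy coats (Ficoll), adherent monocytes at 3 × 10^6 cells/cm2 differentiated in DMEM/10% FBS with 25% SH-SY5Y conditioned supernatant, compound (10^-5, 10^-7, 10^-9 M) added with differentiation medium for 7 days. TRACP-positive multinucleated cells counted after fixation and TRACP staining; untreated differentiated cultures = 100%. Duplicates; 4 cultures from two donors.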

Data set [3] relates to Hydroxyapatite. Nature of the data set: Binding affinity to hydroxyapatite assessed as unadsorbed compound level at 20 mg after 72 hrs using 7.5 mg/ml of hydroxyapatite by NMR analysis relative to control. Put shortly: (§2)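 Bisphosphonate salt dissolved in bidistilled water, pH adjusted to 7.4, and magnetically stirred at 25 °C for the hydroxyapatite adsorption test.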
Data set [4] has as its system Hydroxyapatite. The data set is described as follows: Binding affinity to hydroxyapatite assessed as unadsorbed compound level at 20 mg after 3 hrs using 2.5 mg/ml of hydroxyapatite by NMR analysis relative to control. The method, boiled down:
as §2

Data set [5] relates to Hydroxyapatite. Nature of the data set: Binding affinity to hydroxyapatite assessed as unadsorbed compound level at 20 mg after 48 hrs using 5 mg/ml of hydroxyapatite by NMR analysis relative to control. The method, boiled down: as §2
The subject of data set [6] is L929. Nature of the data set: Cytotoxicity against mouse L929 cells assessed as cell viability after 72 hrs by neutral-red uptake assay. To be noted: l929, 72 h. The data set is classed as cell-based. The method, boiled down: (§3)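 L929 mouse fibroblasts in MEM/10% FCS, 0.8 × 10^3 cells/well, adhered 24 h, then exposed to serial dilutions (10^-4 to 10^-10 M; 10^-2 M PBS pH 7.4 stocks) for 72 h. Neutral red 2 h at 37 °C, extracted with ethanol/acetic acid, OD 540 nm, blank-subtracted; ratio to medium-only control. Triplicate wells, 9 experiments.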

Data set [7] deals with Hydroxyapatite. Nature of the data set: Binding affinity to hydroxyapatite assessed as unadsorbed compound level at 20 mg after 96 hrs using 10 mg/ml of hydroxyapatite by NMR analysis relative to control. Put shortly: as §2
The test system of data set [8] is Hydroxyapatite. The data set is described as follows: Binding affinity to hydroxyapatite assessed as unadsorbed compound level at 20 mg after 24 hrs using 2.5 mg/ml of hydroxyapatite by NMR analysis relative to control. Put shortly:
as §2

Another data set has as its system Osteoclast. Nature of the data set: Induction of apoptosis in human multinucleated osteoclasts obtained from PBMC assessed as formation of apoptotic nuclear bodies at 10^-5 M after 7 days by Hoechst 33258 staining. The data set is classed as functional, cell-based. Put shortly: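 PBMC-derived osteoclasts (7 days in SH-SY5Y-conditioned differentiation medium) then exposed to compound (10^-5, 10^-7, 10^-9 M) for a further 7 days. Fixed, stained with phalloidin-TRITC (F-actin rings) and Hoechst 33258; multinucleated cells with apoptotic nuclear bodies counted over whole well at 40×, as % of multinucleated TRACP-positive cells. 4 cultures, two donors.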

Data set [9] concerns L929. The data set is described as follows: Cytotoxicity against mouse L929 cells assessed as cell viability at 10^-4 to 10^-5 M after 72 hrs by neutral-red uptake assay relative to neridronate. The settings on record: l929, 72 h. The data set is classed as cell-based. Put shortly: as §3
A short description of data set [10]: Distribution coefficient, log D of the compound at pH 7.4. The class given is physicochemical. The settings on record: octanol/water. Put shortly:
(§4)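 Log D values were obtained by calculation, not by experimental partitioning.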

The nature of data set [11]: Distribution coefficient, log D of the compound at pH 1.5. The class given is physicochemical. The settings on record: octanol/water. Put shortly: as §4
The subject of data set [12] is PBMC. Nature of the data set: Inhibition of osteoclastogenesis in human osteoclasts obtained from PBMC assessed as formation of TRAPC positive multinucleated cells at 10^-5 M after 7 days. The class given is functional, cell-based. Put shortly: as §1
Data set [13] relates to Hydroxyapatite. Nature of the data set: Binding affinity to hydroxyapatite assessed as unadsorbed compound level at 40 mg after 3 hrs using 2.5 mg/ml of hydroxyapatite by NMR analysis relative to control. The method, boiled down:
(§5)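 Compound (about 40 mg) dissolved in 10 mL bidistilled water, pH adjusted to 7.4, stirred at 25 °C in a capped vial with hydroxyapatite; remaining unadsorbed compound in solution followed over time by NMR signal relative to starting signal.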

The test system of data set [14] is Hydroxyapatite. The data set is described as follows: Binding affinity to hydroxyapatite assessed as unadsorbed compound level at 40 mg after 72 hrs using 7.5 mg/ml of hydroxyapatite by NMR analysis relative to control. Put shortly:
as §5

Data set [15] relates to Hydroxyapatite. Nature of the data set: Binding affinity to hydroxyapatite assessed as unadsorbed compound level at 40 mg after 96 hrs using 10 mg/ml of hydroxyapatite by NMR analysis relative to control. Put shortly: as §5
The subject of data set [16] is Hydroxyapatite. The data set is described as follows: Binding affinity to hydroxyapatite assessed as unadsorbed compound level at 40 mg after 24 hrs using 2.5 mg/ml of hydroxyapatite by NMR analysis relative to control. The method, boiled down:
as §5

In data set [17] the test system is Hydroxyapatite. Nature of the data set: Binding affinity to hydroxyapatite assessed as unadsorbed compound level at 40 mg after 48 hrs using 5 mg/ml of hydroxyapatite by NMR analysis relative to control. Put shortly:
as §5

SMILES strings stand for the structures. Activity calls are given as the source filed them. No cut-off for these calls is given here.

With `C[C@H](CCC(O)(P(=O)([O-])O)P(=O)([O-])O)[C@H]1CC[C@H]2[C@@H]3[C@@H](O)C[C@@H]4C[C@H](O)CC[C@]4(C)[C@H]3CC[C@]12C.[Na+].[Na+]`, the solubility entry in data set [1] is “Insoluble”.

On to `NCCCCCC(O)(P(=O)(O)O)P(=O)(O)O` [NERIDRONIC ACID], for which, in the data set with PBMC [2], the inhibition result was “Active”. Besides, the Activity with Hydroxyapatite [3] was 82%; in the data set with Hydroxyapatite [4], 98%; in the data set with Hydroxyapatite [5] it was 85%; in the data set with L929 [6], “Dose-dependent effect”; in the data set with Hydroxyapatite [7] it was 67%; in the data set on Hydroxyapatite [8], 96%. Also, in the data set with Osteoclast, the result was Active.

Regarding `C[C@H](CCC(O)(P(=O)([O-])O)P(=O)([O-])O)[C@H]1CC[C@H]2[C@@H]3[C@H](O)C[C@@H]4C[C@H](O)CC[C@]4(C)[C@H]3CC[C@]12C.[Na+].[Na+]`, the Activity result in the data set with L929 [9] was “Non-toxic”; with L929 [6] it was “Dose-dependent effect”.

The term logD denotes lipophilicity at a set pH, counting ionised and neutral species. As to `O=P(O)(O)C(Cl)(Cl)P(=O)(O)O` [CLODRONIC ACID], the logD in data set [10] is -5.04; in data set [11] it was -1.32. Also, the Activity in the data set on Hydroxyapatite [3] was found to be 96%; in the data set with Hydroxyapatite [4] it was 100%; in the data set on Hydroxyapatite [5], 100%; in the data set with Hydroxyapatite [7], 93%; with Hydroxyapatite [8] it was 100%.

Regarding `C[C@H](CCC(O)(P(=O)(O)O)P(=O)(O)O)[C@H]1CC[C@H]2[C@@H]3[C@H](O)C[C@@H]4C[C@H](O)CC[C@]4(C)[C@H]3C[C@H](O)[C@]12C`, the log distribution coefficient (logD) in data set [10] is -4.53; in data set [11], -0.76.

`C[C@H](CCC(O)(P(=O)([O-])O)P(=O)([O-])O)[C@H]1CC[C@H]2[C@@H]3[C@H](O)C[C@@H]4C[C@H](O)CC[C@]4(C)[C@H]3C[C@H](O)[C@]12C.[Na+].[Na+]`: the solubility entry in [1] was “Insoluble”.

For `C[C@H](CCC(O)(P(=O)(O)O)P(=O)(O)O)[C@H]1CC[C@H]2[C@@H]3[C@@H](O)C[C@@H]4C[C@H](O)CC[C@]4(C)[C@H]3CC[C@]12C`, the logD is -3.34 in [10] (read-out: logD) and 0.44 in [11].

Take `C[C@H](CCC(=O)O)[C@H]1CC[C@H]2[C@@H]3[C@H](O)C[C@@H]4C[C@H](O)CC[C@]4(C)[C@H]3CC[C@]12C`: the outcome with Osteoclast was Active. Besides, in the data set with PBMC [12], the inhibition result is “Active”.

As to `C[C@H](CCC(O)(P(=O)(O)O)P(=O)(O)O)[C@H]1CC[C@H]2[C@@H]3[C@H](O)C[C@@H]4C[C@H](O)CC[C@]4(C)[C@H]3CC[C@]12C` [listing 1 of 2 here], the logD in data set [10] (read-out: logD) is -3.34; in [11], 0.44.

For `C[C@H](CCC(O)(P(=O)(O)O)P(=O)(O)O)[C@H]1CC[C@H]2[C@@H]3[C@H](O)C[C@@H]4C[C@H](O)CC[C@]4(C)[C@H]3CC[C@]12C` [listing 2 of 2 here], the Activity in the data set with Hydroxyapatite [13] was 91%; with Hydroxyapatite [14], 12%; with Hydroxyapatite [15] it was 3%; with Hydroxyapatite [16], 64%; in the data set on Hydroxyapatite [17], 32%. In addition, the inhibition entry in the data set on PBMC [2] is “Active”. In the data set on Osteoclast, the outcome was Active.
